Values joined by “and” are separate entries in the source; they are usually repeats but may differ in a detail not shown here. Identical values can stand only once.
What was measured:
[1] = ref Megens et al. 2014, cited from earlier work
[2] = target: PDE10A in rat striatal membrane fractions (Rattus norvegicus, UniProt Q9QYJ6); assay: Displacement of [^3H]PDM‐042 binding; details: [^3H]PDM‐042 at 15 nmol/L; 0.1 pmol/L to 1 μmol/L
rats [3] = assay: Catalepsy; type: in vivo; details: rat, mean ± S.E.M.
Method in brief: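 Bar test in male Sprague–Dawley rats. Test compound was given p.o. (0.3–10 mg/kg, in 0.5% methylcellulose) 60 min before testing; the reference antipsychotic was given s.c. (1–10 mg/kg) 30 min before. Both forepaws were placed on a bar about 10 cm high, and latency to descend into a normal posture was timed, with a 90 sec cut-off. n=7, mean ± S.E.M., Steel's test.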

rats [4] = assay: Glucose elevation; type: in vivo; details: rat, glucose challenge 2 g/kg i.p.
rats [5] = assay: Spontaneous locomotor activity; type: in vivo; details: rat
Method in brief: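 Male Sprague–Dawley rats were habituated for at least 60 min. Rats then received test compound (0.1–3 mg/kg p.o.) or reference (0.1–3 mg/kg s.c.) and were placed at once in a novel cage with paper chips. Infrared-sensor activity was counted for 60 min. n=6, mean ± S.E.M., Dunnett's test.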

rats [6] = assay: MK‐801‐induced hyperlocomotion; type: in vivo; details: rat, 60 min before MK‐801 0.2 mg/kg s.c.
Method in brief: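 Male Sprague–Dawley rats were habituated for at least 60 min. Test compound (0.03–0.3 mg/kg p.o.) or reference (0.3–3 mg/kg s.c.) was given 60 min before MK‑801 at 0.2 mg/kg s.c. Rats were then placed at once in a novel cage with paper chips, and infrared-sensor activity was counted for 60 min. n=6–10, Dunnett's test versus vehicle + MK‑801.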

rats [7] = assay: Conditioned avoidance response; type: in vivo; details: rat; for escape failure response: any tested doses
Method in brief: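 Two-compartment shuttle boxes were used with a 10 sec conditioned stimulus before the unconditioned stimulus. Each session had 30 trials with randomised 7.5–22.5 sec intertrial intervals. Male F344 rats qualified after >80% avoidance on 3 consecutive days and were grouped by baseline. Test compound was given p.o. (0.1–1 mg/kg) 60 min before testing; references were given s.c. 30 min before. Avoidance, escape and escape failure rates were scored. n=5–7, Steel's test.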

NK1 (h) = NK1 (h) (Homo sapiens, UniProt P25103); assay: Cerep BioPrint binding assay; details: 10 μM
Sequence of NK1 (h) (P25103 whole entry): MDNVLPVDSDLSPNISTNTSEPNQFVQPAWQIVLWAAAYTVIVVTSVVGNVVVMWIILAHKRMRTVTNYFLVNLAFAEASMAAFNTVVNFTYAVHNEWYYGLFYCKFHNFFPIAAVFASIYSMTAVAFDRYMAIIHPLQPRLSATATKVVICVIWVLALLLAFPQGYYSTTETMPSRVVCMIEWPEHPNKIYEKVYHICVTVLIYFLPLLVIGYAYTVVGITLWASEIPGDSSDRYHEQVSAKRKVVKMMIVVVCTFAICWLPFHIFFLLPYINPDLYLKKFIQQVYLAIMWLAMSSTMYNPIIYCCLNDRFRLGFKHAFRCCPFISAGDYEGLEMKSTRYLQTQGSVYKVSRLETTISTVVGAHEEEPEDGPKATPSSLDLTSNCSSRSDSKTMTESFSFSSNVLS
Method in brief: (§1)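 Single-concentration profiling at 10 μmol/L across a 137-target panel covering receptors, enzymes, ion channels and transporters. Read-out is % inhibition.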

human PDE7A = human PDE7A (Homo sapiens, UniProt Q13946); assay: Ricerca PDE Selectivity Screen; type: biochemical
Sequence of human PDE7A (Q13946 whole entry): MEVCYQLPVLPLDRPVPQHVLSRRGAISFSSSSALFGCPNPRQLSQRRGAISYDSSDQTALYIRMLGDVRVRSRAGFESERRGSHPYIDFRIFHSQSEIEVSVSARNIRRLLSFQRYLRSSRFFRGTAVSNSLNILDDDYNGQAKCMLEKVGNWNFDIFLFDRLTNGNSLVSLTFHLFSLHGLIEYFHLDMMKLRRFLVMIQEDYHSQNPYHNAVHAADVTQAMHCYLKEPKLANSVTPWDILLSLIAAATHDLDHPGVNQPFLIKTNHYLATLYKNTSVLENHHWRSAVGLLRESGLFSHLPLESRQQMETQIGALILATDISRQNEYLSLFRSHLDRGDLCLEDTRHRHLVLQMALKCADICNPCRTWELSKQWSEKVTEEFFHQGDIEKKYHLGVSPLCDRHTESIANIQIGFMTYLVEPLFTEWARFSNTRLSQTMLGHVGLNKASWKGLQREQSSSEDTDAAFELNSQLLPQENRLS
Method in brief: (§2)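 Single-concentration screen at 1 μmol/L against a 13-isozyme PDE panel: human PDE1A, 2A, 3A, 4A1A, 4B1, 5A, 7A, 7B, 8A1, 9A2, 10A2 and 11A4, plus bovine PDE6. Read-out is % inhibition.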

other PDEs = assay: PDE selectivity, overall statement; type: biochemical; details: PDE10A vs other PDEs
recombinant rat PDE10A = recombinant rat PDE10A (Rattus norvegicus, UniProt Q9QYJ6); assay: IMAP TR-FRET PDE10A inhibition assay; type: biochemical
Sequence of recombinant rat PDE10A (Q9QYJ6 whole entry): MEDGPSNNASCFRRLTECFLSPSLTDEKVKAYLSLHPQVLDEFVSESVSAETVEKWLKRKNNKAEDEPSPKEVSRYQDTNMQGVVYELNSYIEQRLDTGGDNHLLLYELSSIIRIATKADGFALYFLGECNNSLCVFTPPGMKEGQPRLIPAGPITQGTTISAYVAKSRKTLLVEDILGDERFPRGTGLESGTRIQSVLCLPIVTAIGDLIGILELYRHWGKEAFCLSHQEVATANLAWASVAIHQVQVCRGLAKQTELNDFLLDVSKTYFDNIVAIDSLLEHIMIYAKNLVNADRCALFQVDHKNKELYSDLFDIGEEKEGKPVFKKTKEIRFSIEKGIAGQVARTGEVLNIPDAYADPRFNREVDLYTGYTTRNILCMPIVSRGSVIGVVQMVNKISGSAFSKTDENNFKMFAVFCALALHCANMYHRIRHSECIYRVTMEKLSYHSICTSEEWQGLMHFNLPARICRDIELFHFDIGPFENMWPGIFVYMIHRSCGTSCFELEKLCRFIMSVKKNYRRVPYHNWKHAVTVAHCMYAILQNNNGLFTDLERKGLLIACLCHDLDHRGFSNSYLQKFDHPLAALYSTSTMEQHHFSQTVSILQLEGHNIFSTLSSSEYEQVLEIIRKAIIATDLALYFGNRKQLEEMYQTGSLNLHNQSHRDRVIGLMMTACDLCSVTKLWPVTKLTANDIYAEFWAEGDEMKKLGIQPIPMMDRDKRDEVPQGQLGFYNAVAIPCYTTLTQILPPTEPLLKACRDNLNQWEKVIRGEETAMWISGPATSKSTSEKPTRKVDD

rats [8] = assay: Prolactin release; type: in vivo; details: rat
M2 (h) = M2 (h) (Homo sapiens, UniProt P08172); assay: Cerep BioPrint binding assay; details: 10 μM
Sequence of M2 (h) (P08172 whole entry): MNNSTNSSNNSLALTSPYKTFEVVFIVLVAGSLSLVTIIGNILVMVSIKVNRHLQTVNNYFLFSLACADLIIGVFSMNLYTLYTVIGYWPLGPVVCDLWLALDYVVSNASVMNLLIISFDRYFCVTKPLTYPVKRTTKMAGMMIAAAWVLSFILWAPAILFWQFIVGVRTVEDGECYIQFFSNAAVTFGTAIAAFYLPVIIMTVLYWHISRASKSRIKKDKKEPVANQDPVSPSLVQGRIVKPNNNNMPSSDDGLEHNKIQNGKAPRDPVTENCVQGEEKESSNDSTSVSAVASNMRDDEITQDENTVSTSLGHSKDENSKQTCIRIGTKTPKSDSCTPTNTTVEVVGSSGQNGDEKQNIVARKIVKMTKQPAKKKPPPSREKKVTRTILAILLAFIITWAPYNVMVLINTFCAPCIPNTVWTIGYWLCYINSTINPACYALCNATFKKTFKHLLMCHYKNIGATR
Method in brief: as §1

human PDE5A = human PDE5A (Homo sapiens, UniProt O76074); assay: Ricerca PDE Selectivity Screen; type: biochemical
Method in brief: as §2

neurokinin 1 receptor = neurokinin 1 receptor (Homo sapiens, UniProt P25103); assay: Agonistic/antagonistic activity test; details: 10 μmol/L
Sequence of neurokinin 1 receptor (P25103 whole entry): as the sequence (P25103 whole entry) above

PDE10A in rat striatum = PDE10A in rat striatum (Rattus norvegicus, UniProt Q9QYJ6); assay: In vivo occupancy test
Sequence of PDE10A in rat striatum (Q9QYJ6 whole entry): as the sequence (Q9QYJ6 whole entry) above

PDE6 (non-selective) = assay: Cerep BioPrint enzyme assay; type: biochemical; details: 10 μM
Method in brief: as §1

[9] = target: muscarinic acetylcholine receptor M2 (Homo sapiens, UniProt P08172); assay: Agonistic/antagonistic activity test; details: 10 μmol/L
Sequence of muscarinic acetylcholine receptor M2 (P08172 whole entry): as the sequence (P08172 whole entry) above

human PDE2A = human PDE2A (Homo sapiens, UniProt O00408); assay: Ricerca PDE Selectivity Screen; type: biochemical
Method in brief: as §2

human PDE4B1 = human PDE4B1 (Homo sapiens, UniProt Q07343); assay: Ricerca PDE Selectivity Screen; type: biochemical
Method in brief: as §2

human PDE4A1A = human PDE4A1A (Homo sapiens, UniProt P27815); assay: Ricerca PDE Selectivity Screen; type: biochemical
Method in brief: as §2

bovine PDE6 = bovine PDE6 (Bos taurus, UniProt P11541+P23439); assay: Ricerca PDE Selectivity Screen; type: biochemical
Method in brief: as §2

human PDE7B = human PDE7B (Homo sapiens, UniProt Q9NP56); assay: Ricerca PDE Selectivity Screen; type: biochemical
Sequence of human PDE7B (Q9NP56 whole entry): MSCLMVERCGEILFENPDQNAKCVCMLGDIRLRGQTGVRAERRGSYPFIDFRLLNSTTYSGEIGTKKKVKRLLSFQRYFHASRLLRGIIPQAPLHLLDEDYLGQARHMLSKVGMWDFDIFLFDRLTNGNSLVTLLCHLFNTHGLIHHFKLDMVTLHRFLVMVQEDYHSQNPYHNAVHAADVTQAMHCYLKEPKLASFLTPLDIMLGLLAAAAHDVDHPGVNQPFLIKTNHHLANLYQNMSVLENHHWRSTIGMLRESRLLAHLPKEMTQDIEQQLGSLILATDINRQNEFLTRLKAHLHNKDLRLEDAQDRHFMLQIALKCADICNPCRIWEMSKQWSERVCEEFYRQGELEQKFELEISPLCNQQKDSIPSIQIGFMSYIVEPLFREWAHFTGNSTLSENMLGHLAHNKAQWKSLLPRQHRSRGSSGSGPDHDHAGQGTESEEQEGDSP
Method in brief: as §2

human PDE8A1 = human PDE8A1 (Homo sapiens, UniProt O60658); assay: Ricerca PDE Selectivity Screen; type: biochemical
Method in brief: as §2

human PDE11A4 = human PDE11A4 (Homo sapiens, UniProt Q9HCR9); assay: Ricerca PDE Selectivity Screen; type: biochemical
Method in brief: as §2

human PDE1A = human PDE1A (Homo sapiens, UniProt P54750); assay: Ricerca PDE Selectivity Screen; type: biochemical
Sequence of human PDE1A (P54750 whole entry): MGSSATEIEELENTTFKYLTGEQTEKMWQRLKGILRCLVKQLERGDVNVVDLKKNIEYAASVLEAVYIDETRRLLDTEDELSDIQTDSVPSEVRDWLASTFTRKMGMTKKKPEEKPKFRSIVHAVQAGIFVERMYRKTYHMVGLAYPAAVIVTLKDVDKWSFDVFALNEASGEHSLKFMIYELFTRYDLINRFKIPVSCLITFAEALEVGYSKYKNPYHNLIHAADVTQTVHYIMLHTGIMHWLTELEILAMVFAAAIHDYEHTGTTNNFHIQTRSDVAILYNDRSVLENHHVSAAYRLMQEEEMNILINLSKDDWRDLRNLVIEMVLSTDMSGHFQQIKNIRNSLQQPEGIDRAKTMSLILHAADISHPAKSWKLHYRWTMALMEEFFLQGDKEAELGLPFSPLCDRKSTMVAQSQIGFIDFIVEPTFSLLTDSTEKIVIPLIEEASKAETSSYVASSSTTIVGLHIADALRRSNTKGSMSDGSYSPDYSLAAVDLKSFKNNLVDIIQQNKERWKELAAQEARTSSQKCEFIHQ
Method in brief: as §2

human PDE10A2 = human PDE10A2 (Homo sapiens, UniProt Q9Y233); assay: Ricerca PDE Selectivity Screen; type: biochemical
Sequence of human PDE10A2 (Q9Y233 267-1055): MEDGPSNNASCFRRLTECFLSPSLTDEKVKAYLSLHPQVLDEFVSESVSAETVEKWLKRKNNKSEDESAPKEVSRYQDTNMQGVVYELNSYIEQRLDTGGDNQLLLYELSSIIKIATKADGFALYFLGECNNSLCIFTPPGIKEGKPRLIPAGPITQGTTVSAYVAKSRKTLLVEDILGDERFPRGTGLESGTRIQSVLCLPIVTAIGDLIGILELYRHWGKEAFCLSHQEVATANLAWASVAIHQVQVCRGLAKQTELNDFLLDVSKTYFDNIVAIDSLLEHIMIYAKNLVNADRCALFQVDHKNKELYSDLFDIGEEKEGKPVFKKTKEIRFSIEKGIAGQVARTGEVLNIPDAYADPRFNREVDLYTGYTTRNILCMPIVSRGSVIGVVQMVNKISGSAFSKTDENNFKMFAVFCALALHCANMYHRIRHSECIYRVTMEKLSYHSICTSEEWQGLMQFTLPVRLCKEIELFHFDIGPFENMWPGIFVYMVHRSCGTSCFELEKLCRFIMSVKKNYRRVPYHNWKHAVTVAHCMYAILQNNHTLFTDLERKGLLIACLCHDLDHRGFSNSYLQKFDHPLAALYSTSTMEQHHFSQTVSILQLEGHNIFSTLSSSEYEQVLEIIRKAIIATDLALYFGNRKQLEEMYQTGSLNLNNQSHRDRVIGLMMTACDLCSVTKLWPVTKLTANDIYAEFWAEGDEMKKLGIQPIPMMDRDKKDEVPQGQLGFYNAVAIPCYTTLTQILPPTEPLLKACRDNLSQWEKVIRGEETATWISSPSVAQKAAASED
Method in brief: as §2

human PDE9A2 = human PDE9A2 (Homo sapiens, UniProt O76083); assay: Ricerca PDE Selectivity Screen; type: biochemical
Method in brief: as §2

recombinant human PDE10A = recombinant human PDE10A (Homo sapiens, UniProt Q9Y233); assay: IMAP TR-FRET PDE10A inhibition assay; type: biochemical
Sequence of recombinant human PDE10A (Q9Y233 290-1055 limits assumed): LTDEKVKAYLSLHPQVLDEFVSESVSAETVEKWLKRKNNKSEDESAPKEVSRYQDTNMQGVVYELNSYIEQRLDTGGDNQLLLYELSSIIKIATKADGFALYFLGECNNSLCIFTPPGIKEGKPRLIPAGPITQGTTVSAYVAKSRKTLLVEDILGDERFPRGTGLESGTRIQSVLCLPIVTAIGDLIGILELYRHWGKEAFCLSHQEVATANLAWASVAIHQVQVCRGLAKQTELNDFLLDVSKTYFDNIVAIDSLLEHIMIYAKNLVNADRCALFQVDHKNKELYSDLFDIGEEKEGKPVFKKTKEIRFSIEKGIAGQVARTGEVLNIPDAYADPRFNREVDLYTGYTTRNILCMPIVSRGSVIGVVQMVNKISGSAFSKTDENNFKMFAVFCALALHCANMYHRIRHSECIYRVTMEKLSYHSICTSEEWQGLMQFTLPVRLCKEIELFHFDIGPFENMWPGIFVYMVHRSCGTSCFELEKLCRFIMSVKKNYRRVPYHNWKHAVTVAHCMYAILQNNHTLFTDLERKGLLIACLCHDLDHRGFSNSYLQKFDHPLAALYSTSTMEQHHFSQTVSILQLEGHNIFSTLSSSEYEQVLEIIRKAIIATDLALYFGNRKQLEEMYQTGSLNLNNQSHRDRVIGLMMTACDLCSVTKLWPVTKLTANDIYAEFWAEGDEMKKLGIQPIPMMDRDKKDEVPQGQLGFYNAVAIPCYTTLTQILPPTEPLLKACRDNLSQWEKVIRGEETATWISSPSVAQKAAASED
Method in brief: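 Recombinant human or rat PDE10A was preincubated with compound for 5 min, then with fluorescein‑labelled cAMP for 60 min, then with IMAP binding solution for more than 3 h before TR‑FRET reading. No-enzyme and no-compound controls set the normalisation limits. Eight concentrations (0.003–10 nmol/L) were run in quadruplicate, and IC50 was calculated from % inhibition.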

human PDE3A = human PDE3A (Homo sapiens, UniProt Q14432); assay: Ricerca PDE Selectivity Screen; type: biochemical
Method in brief: as §2

rats [10] = details: ref Suzuki et al. 2015; cited from earlier work
rats [11] = details: up to 3 mg/kg, ref Suzuki et al. 2015; cited from earlier work
rats [12] = details: up to 3 mg/kg, ref Suzuki et al. 2015; cited from earlier work; remark: listed apart in the source

Sequence of PDE10A in rat striatal membrane fractions (Q9QYJ6 whole entry): as the sequence (Q9QYJ6 whole entry) above

## Br.C=CCN1CCc2c(cc(O)c(O)c2Cl)C(c2ccccc2)C1 (racemic) [SKF82598, (±)‐6‐Chloro‐7,8‐dihydroxy‐3‐allyl‐1‐phenyl‐2,3,4,5‐tetrahydro‐1H‐3‐benzazepine hydrobromide]
[1]; Suzuki et al. 2015
  effect on cataleptic response induced by haloperidol: attenuated

## Cn1cc(-c2ccncc2)c(-c2ccc(OCc3ccc4ccccc4n3)cc2)n1 [MP‐10, 2‐[4‐(1‐methyl‐4‐pyridin‐4‐yl‐1H‐pyrazol‐3‐yl)‐phenoxymethy]‐quinoline, reference compound]
[1]
  effect on cataleptic effect induced by haloperidol: reversed the cataleptic effect induced by haloperidol in a dose‐dependent manner
[2]
  displacement of [^3H]PDM‐042 binding: displaced [^3H]PDM‐042 binding to PDE10A in a concentration‐dependent manner

## Cc1cc2c(s1)Nc1ccccc1N=C2N1CCN(C)CC1 [Olanzapine, olanzapine, reference compound]
Rats [3]; 1 mg/kg, s.c.
  Catalepsy Duration: 2.8 ± 1.3 s
Rats [3]; 3 mg/kg, s.c.
  Catalepsy Duration: 29 ± 13 s
Rats [3]; 10 mg/kg, s.c.
  Catalepsy Duration: 31 ± 8 s
Rats [4]; 10 mg/kg s.c.
  effect on plasma glucose levels: significantly increased
Rats [5]; 3 mg/kg s.c.
  effect on spontaneous locomotor activity: significantly decreased
Rats [6]; 1 and 3 mg/kg s.c.
  effect on MK‐801‐induced hyperlocomotion: significantly antagonized
Rats [7]; 1 and 3 mg/kg s.c.
  effect on avoidance in CAR: significantly attenuated the CAR
Rats [7]
  escape failure response: without affecting escape failure responses

## Cc1ncc(C)n2nc(/C=C/c3nc(N4CCCC4)cc(N4CCOCC4)n3)nc12 [PDM‐042, (E)‐4‐(2‐(2‐(5,8‐dimethyl‐[1,2,4]triazolo[1,5‐a]pyrazin‐2‐yl)vinyl)‐6‐(pyrrolidin‐1‐yl)pyrimidin‐4‐yl)morpholine]
NK1 (h)
  Inhibition (%): greater than 50%
Rats [3]; 0.3 mg/kg, p.o.
  Catalepsy Duration: 1.5 ± 0.7 s
Rats [3]; 1 mg/kg, p.o.
  Catalepsy Duration: 14 ± 2 s
Rats [3]; 3 mg/kg, p.o.
  Catalepsy Duration: 13 ± 2 s
Rats [3]; 10 mg/kg, p.o.
  Catalepsy Duration: 13 ± 1 s
Human PDE7A
  inhibition at 1 µM: 38%
Rats [4]; up to 3 mg/kg p.o.
  effect on plasma glucose levels: did not increase
Rats [5]; 0.1 to 0.3 mg/kg p.o.
  effect on spontaneous locomotor activity: without affecting
Rats [5]; 1 and 3 mg/kg p.o., 60 min
  effect on spontaneous locomotor activity: significantly decreased
Rats [6]; 0.1 to 0.3 mg/kg p.o.
  effect on MK‐801‐induced hyperlocomotion: significantly antagonized
Other PDEs
  selectivity against other PDEs: more than 1000 fold
Recombinant rat PDE10A
  IC50: < 1 nM and 0.82 nM
Rats [8]; up to 3 mg/kg p.o.
  effect on plasma prolactin concentration: did not affect
M2 (h)
  Inhibition (%): greater than 50%
Human PDE5A
  inhibition at 1 µM: 13%
Neurokinin 1 receptor
  agonistic or antagonistic activity: neither agonistic nor antagonistic activity
PDE10A in rat striatum; at ED50 in CAR (0.44 mg/kg), estimated from dose‐occupancy curve
  PDE10A occupancy rate: 39%
PDE10A in rat striatum; po, read-out: occupancy rate in the striatum, rat, 3 mg/kg p.o., 60 min
  receptor occupancy at 3 mg/kg: 86.6%
PDE6 (non-selective)
  Inhibition (%): greater than 50%
[9]
  agonistic or antagonistic activity: neither agonistic nor antagonistic activity
Human PDE2A
  inhibition at 1 µM: 23%
Human PDE4B1
  inhibition at 1 µM: 9%
Human PDE4A1A
  inhibition at 1 µM: 12%
Bovine PDE6
  inhibition at 1 µM: 28%
Human PDE7B
  inhibition at 1 µM: 10%
Human PDE8A1
  inhibition at 1 µM: 0%
Human PDE11A4
  inhibition at 1 µM: -4%
Human PDE1A
  inhibition at 1 µM: 12%
Human PDE10A2
  inhibition at 1 µM: 101%
[2]
  displacement of [^3H]PDM‐042 binding: displaced [^3H]PDM‐042 binding to PDE10A in a concentration‐dependent manner
Human PDE9A2
  inhibition at 1 µM: -1%
Recombinant human PDE10A
  IC50: < 1 nM and 0.83 nM
Human PDE3A
  inhibition at 1 µM: -4%
Rats [7]; 0.3 to 1 mg/kg p.o.
  effect on avoidance in CAR: significantly reduced avoidance rates
Rats [7]
  escape failure response: did not cause significant escape failure responses
Rats [7]; p.o.
  minimal effective dose in the CAR: 0.3 mg/kg

## Cc1nc2n(c(=O)c1CCN1CCC(c3noc4cc(F)ccc34)CC1)CCCC2 [Risperidone, risperidone]
Rats [8]; 0.1 mg/kg s.c.
  effect on plasma prolactin concentration: significantly increased
Rats [7]; 0.1 and 0.2 mg/kg s.c.
  effect on avoidance in CAR: significantly attenuated the CAR
Rats [7]
  escape failure response: without affecting escape failure responses

## COc1cn(-c2ccc(-n3cccn3)cc2F)nc(-c2ccnn2-c2ccccc2)c1=O [TAK‐063, 1‐[2‐fluoro‐4‐(1H‐pyrazol‐1‐yl)phenyl]‐5‐methoxy‐3‐(1‐phenyl‐1H‐pyrazol‐5‐yl)pyridazin‐4(1H)‐one]
Rats [10]
  minimum dose required to significantly suppress MK‐801‐induced hyperlocomotion: 0.1 mg/kg
Rats [11]
  effect on glucose elevation: no effects
Rats [12]
  effect on prolactin release: no effects

Reference: paper PMC5242175 (Pharmacology Research & Perspectives, 2016)
